Published values gathered from unrelated publications.
Each line is one published result; the experiments were not run side by side.
Target: Serine/threonine-protein kinase pim-2 (PIM2, Homo sapiens, UniProt Q9P1W9)

SMILES | assay | conditions | quantity | value
CSc1nc(C)c(-c2ccnc(Nc3ccc(N4CCOCC4)cc3)c2)[nH]1 | enzyme activity, inhibitor | 10 µM | inhibition | -4.8%
CNC(=O)c1ccc(Nc2ncc(C(F)(F)F)c(NCc3nccnc3N(C)S(C)(=O)=O)n2)cc1 | cell-free assay, competition with immobilised ligand | 0.1 µM | remaining binding | 100%
Cn1c(=O)n(-c2ccc(C(C)(C)C#N)cc2)c2c3cc(-c4cnc5ccccc5c4)ccc3ncc21 | enzyme activity, inhibitor | 10 µM | remaining activity | 94%
COc1cc(Nc2cnc(C#N)c(O[C@H](C)CN(C)C)n2)ncc1-c1cnn(C)c1 | enzyme activity, inhibitor, radiometric | 10 µM | remaining activity | 77%
CCN(CC)CCNC(=O)c1c(C)[nH]c(/C=C2\C(=O)Nc3ccc(F)cc32)c1C | cell-free assay | 0.5 µM | remaining signal | 97.2%
N#Cc1ccc(Nc2ccc3[nH]c(=O)[nH]c3c2)c(Cl)c1 | cell-free assay, competition with immobilised ligand | 1 µM | remaining binding | 83%
N#CCCc1ccc2c(c1)-c1[nH]c3ccc([N+](=O)[O-])cc3c1CC(=O)N2 | cell-free assay | 0.5 µM | remaining signal | 104%
O=c1nc(-c2ccccn2)sc2ccccc12 | binding, competition with immobilised ligand | 1 µM | remaining binding | 97%
CC(C)(C)c1nc2c(s1)c1nc(N)ncc1c1ccc(NS(=O)(=O)c3c(F)cccc3F)c(F)c12 | enzyme activity, inhibitor, radiometric | 1 µM | remaining activity | 81%
CS(=O)(=O)N1CCCC(NC(=O)[C@H](CCC2CCCCC2)NC(=O)c2ccc(CNc3ncnc4c3nnn4-c3ccccc3)cc2)C1 (stereo partly shown) | cell-free assay, competition with immobilised ligand | 0.1 µM | remaining binding | 88%
CCCOc1ccc(OC)c(F)c1C(=O)c1ccc(C(=O)N[C@@H]2CNC[C@H]2NC(=O)c2ccc3[nH]ncc3c2)cc1 | enzyme activity, inhibitor | 10 µM | remaining activity | 101%
Cc1sc(C(=O)NC2COC2)cc1-n1cc(NC(=O)Nc2c(F)cccc2Cl)cn1 | enzyme activity, inhibitor | 10 µM | remaining activity | 96.5%
Cc1nccc(COC(=O)N2C[C@@H]3[C@@H](CNC(=O)c4ccc5[nH]nnc5c4)[C@@H]3C2)n1 | cell-free assay, competition with immobilised ligand | 1 µM | remaining binding | 0%
Cc1ccc(NC(=O)c2ccc(C)c(C(F)(F)F)c2)cc1C#Cc1nn(C2CCC(O)CC2)c2ncnc(N)c12 (stereo not shown) | cell-free assay | 10 µM | remaining signal | 112%
O=C1CCc2cc(Nc3cc(OC4CCOCC4)c([N+](=O)[O-])cc3Cl)ccc2N1 | cell-free assay, competition with immobilised ligand | 1 µM | remaining binding | 84%
Nc1ncnc2occ(-c3ccc(NC(=O)Nc4cc(C(F)(F)F)ccc4F)cc3)c12 | cell-free assay, inhibitor | 20 µM | remaining signal | 100%
Nc1nc(Nc2ccccc2)sc1C(=O)c1c(F)cccc1F | enzyme activity, inhibitor | 10 µM | remaining activity | 91%
COc1cc2ncnc(Nc3ccc(Oc4ccccc4)cc3C)c2cc1OC | enzyme activity, inhibitor | 1 µM | inhibition | -2%
CNC(=O)c1cc(Oc2ccc(NC(=O)Nc3ccc(Cl)c(C(F)(F)F)c3)cc2)ccn1 | enzyme activity, inhibitor | 0.3 µM | inhibition | 6%
CN1CC(Oc2cnc(C#N)cc2-c2ccn3nc(NC(=O)C4CC4)cc3c2)C1 | enzyme activity, inhibitor | 1 µM | inhibition | 4%
C[C@@H]1CN(c2cc(-c3n[nH]c4ccc(OC5(C)CC5)cc34)ncn2)C[C@H](C)O1 | cell-free assay, competition with immobilised ligand | 0.1 µM | remaining binding | 88%
C#Cc1cccc(Nc2ncnc3cc(OCCOC)c(OCCOC)cc23)c1 | cell-free assay | 0.5 µM | remaining signal | 97.9%
